Here are results for 11 compounds from ChEMBL document CHEMBL1139691, “Microwave-assisted synthesis of thieno[2,3-c]pyridine derivatives as a new series of allosteric enhancers at the adenosine A(1) receptor” (Bioorg Med Chem Lett, 2006).

Calls of active or inactive are those of the source. The rule behind the calls is not given here.

Experiment [1] has as its target T1, Adenosine receptor A3 (Homo sapiens) (UniProt P0DMS8).
T1 sequence (whole entry): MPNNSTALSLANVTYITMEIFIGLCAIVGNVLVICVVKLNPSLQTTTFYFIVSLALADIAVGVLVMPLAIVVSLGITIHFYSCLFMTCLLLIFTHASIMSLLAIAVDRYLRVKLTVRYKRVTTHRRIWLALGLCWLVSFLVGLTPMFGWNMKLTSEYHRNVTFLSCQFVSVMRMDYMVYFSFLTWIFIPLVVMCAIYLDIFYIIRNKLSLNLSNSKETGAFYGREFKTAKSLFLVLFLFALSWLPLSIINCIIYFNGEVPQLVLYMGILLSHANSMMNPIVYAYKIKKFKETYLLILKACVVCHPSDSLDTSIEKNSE
Nature of the experiment: Displacement of [3H]MRE-3008F20 from human adenosine A3 receptor expressed in CHO cells at 10 uM. Format: cell-based. A digest of the protocol:
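Competition for [3H]MRE-3008F20 at CHO hA3 membranes (100 µg protein), 150 min at 4 °C, Tris-HCl with MgCl2 and 1 mM EDTA, pH 7.4. Compound tested at 10 µM; percent displacement reported, n = 3.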
A general note: Displacement assays read how much labelled ligand stays bound in the presence of the test substance.

For experiment [2], the target named is T2, Adenosine receptor A1 (Homo sapiens) (UniProt P30542).
T2 sequence (whole entry): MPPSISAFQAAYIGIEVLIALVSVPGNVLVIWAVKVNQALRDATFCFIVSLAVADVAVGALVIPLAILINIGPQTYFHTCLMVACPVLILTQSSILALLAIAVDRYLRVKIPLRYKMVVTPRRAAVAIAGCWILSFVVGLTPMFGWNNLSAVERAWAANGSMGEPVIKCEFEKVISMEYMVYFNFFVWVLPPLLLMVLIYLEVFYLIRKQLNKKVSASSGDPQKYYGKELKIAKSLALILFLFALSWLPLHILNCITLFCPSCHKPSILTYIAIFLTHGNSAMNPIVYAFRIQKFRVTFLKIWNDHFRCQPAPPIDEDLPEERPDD
Nature of the experiment: Activity at human recombinant adenosine A1 receptor expressed in CHO cells assessed as inhibition of forskolin-stimulated cAMP accumulation in presence of CPA at 0.1 uM relative to control. It counts as functional, cell-based. The arrangement: scale not given: the % may be the effect or the level left. Put shortly: (§1)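 CHO cells stably expressing human A1 receptor (about 5 pmol/mg protein), grown 48–72 h in Ham's F12 with FBS and G-418. Cells were washed in HBSS for 6 min at 37 °C, then incubated 6 min at 37 °C in HBSS with adenosine deaminase (0.5 U/ml), 20 µM rolipram, 1 µM forskolin and 0.03 nM CPA, plus compound at 0.01–10 µM. Stopped with 50 mM HCl; cAMP read by acetylation radioimmunoassay. Quadruplicates; averaged over six experiments.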
Background: Changes in cAMP serve as a functional read-out for many G protein-coupled receptors.

Experiment [3] concerns the target T2, Adenosine receptor A1 (Homo sapiens). Nature of the experiment: Activity at human recombinant adenosine A1 receptor expressed in CHO cells assessed as inhibition of forskolin-stimulated cAMP accumulation in presence of CPA at 10 uM relative to control. It counts as functional, cell-based. More on the design: scale not given: the % may be the effect or the level left. Put shortly:
as §1

For experiment [4] the target is unchanged. Nature of the experiment: Activity at human recombinant adenosine A1 receptor expressed in CHO cells assessed as inhibition of forskolin-stimulated cAMP accumulation in presence of CPA at 0.01 uM relative to control. Format: functional, cell-based. The arrangement: scale not given: the % may be the effect or the level left. A digest of the protocol:
as §1

The target is the same in experiment [5]. Nature of the experiment: Displacement of [3H]DPCPX from human adenosine A1 receptor expressed in CHO cells at 10 uM. It counts as cell-based. A digest of the protocol:
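Competition for 1 nM [3H]DPCPX at CHO hA1 membranes (100 µg protein), 150 min at 25 °C, Tris-HCl pH 7.4. Nonspecific binding defined with 1 µM DPCPX. Compound tested at 10 µM; percent displacement reported, n = 3.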

The target in experiment [6] is Adenosine A2 receptor (Homo sapiens) (UniProt P29275+P29274). Nature of the experiment: Displacement of [3H]ZM 241385 from human adenosine A2 receptor expressed in CHO cells at 10 uM. Format: cell-based. Put shortly: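 Competition for [3H]ZM 241385 at CHO hA2A membranes (100 µg protein), 60 min at 4 °C, Tris-HCl with MgCl2, pH 7.4. Nonspecific binding defined with 1 µM ZM241385. Compound tested at 10 µM; percent displacement reported, n = 3.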

Experiment [7] has as its target T2, Adenosine receptor A1 (Homo sapiens). Nature of the experiment: Activity at human recombinant adenosine A1 receptor expressed in CHO cells assessed as inhibition of forskolin-stimulated cAMP accumulation in presence of CPA at 1 uM relative to control. Format: functional, cell-based. More on the design: scale not given: the % may be the effect or the level left. A digest of the protocol: as §1

Experiment [8] has the same target. Nature of the experiment: Activity at human recombinant adenosine A1 receptor expressed in CHO cells assessed as inhibition of forskolin-stimulated cAMP accumulation in the presence of CPA relative to control. Format: functional, cell-based. The arrangement: scale not given: the % may be the effect or the level left. Put shortly:
as §1

The target is the same in experiment [9]. Nature of the experiment: Activity at human recombinant adenosine A1 receptor expressed in CHO cells assessed as inhibition of forskolin-stimulated cAMP accumulation in the presence of CPA at 10 uM. Format: functional, cell-based. The arrangement: scale not given: the % may be the effect or the level left. Put shortly:
as §1

Usually inhibition stands for how much of the control response was suppressed. Turning to `COc1ccc(C(=O)c2c(N)sc3cnccc23)cc1`, the inhibition in [1], in experiment [5] and in [6] was 0% throughout. In addition, the Activity in experiment [2] came to 97%; in [3], 94%; in experiment [4], 95%; in experiment [7] it was 90%.
With `Cc1sc(N)c(C(=O)c2cccc(C(F)(F)F)c2)c1C`, the Activity amounted to 48% in [8]; 93% in [2]; 52% in experiment [3]; 97% in [4]; 81% in experiment [7]. Also, the inhibition in experiment [5] and in experiment [6] was 0% throughout.
For the compound `Nc1sc2cnccc2c1C(=O)c1ccc(Cl)cc1`, the inhibition in experiment [1] turned out to be 0%; in [5] it was 50%; in experiment [6] it was 0%. Also, the Activity worked out at 102% in experiment [2], 114% in experiment [3], 104% in experiment [4] and 96% in experiment [7].
Take `Nc1sc2cnccc2c1C(=O)c1ccccc1`: the inhibition in experiment [1], in experiment [5] and in [6] was 0% throughout. Besides, the Activity was found to be 89% in [2], 100% in [3], 91% in [4] and 90% in [7].
Take `Nc1sc2cnccc2c1C(=O)c1ccc(Br)cc1`: the inhibition in experiment [1], in experiment [5] and in experiment [6] was 0% in each case. The Activity in [2] was determined as 89%; in experiment [3], 104%; in experiment [4] it was 97%; in experiment [7] it was 84%.
Take `Nc1sc2cnccc2c1C(=O)c1cccc(C(F)(F)F)c1`: the inhibition in [1], in [5] and in [6] was 0% in each case. Besides, the Activity in experiment [2] worked out at 95%; in [3] it was 63%; in [4] it was 101%; in experiment [9], 37%; in [7] it was 82%.
On to `Cc1ccc(C(=O)c2c(N)sc3cnccc23)cc1`, for which the inhibition in experiment [1] worked out at 0%; in experiment [5], 45%; in experiment [6], 0%. The Activity turned out to be 107% in experiment [2], 121% in experiment [3], 102% in experiment [4] and 107% in [7].
Regarding `Nc1sc2cnccc2c1C(=O)c1cccs1`, the inhibition in experiment [1] amounted to 0%; in experiment [5], 35%; in experiment [6], 0%. In addition, the Activity is 104% in experiment [2], 98% in [3], 111% in [4] and 107% in [7].
In the case of `Nc1sc2cnccc2c1C(=O)c1cccc2ccccc12`, the inhibition in experiment [1], in [5] and in experiment [6] was 0% throughout. The Activity is 112% in experiment [2], 66% in experiment [3], 113% in experiment [4] and 107% in [7]. For the same compound, in [9], the result was Active.
With `Nc1sc2cnccc2c1C(=O)c1ccc(Cl)c(Cl)c1`, the inhibition in experiment [1], in experiment [5] and in experiment [6] was 0% throughout. The Activity in experiment [2] was 108%; in experiment [3], 105%; in experiment [4], 113%; in [7], 103%.
In the case of `Nc1sc2cnccc2c1C(=O)c1ccccc1Cl`, the inhibition in experiment [1], in experiment [5] and in experiment [6] was 0% throughout. For the same compound, the Activity in [2] was 98%; in experiment [3] it was 111%; in experiment [4], 103%; in [7], 97%.
